Experiment [1] has as its target T1, Aminopeptidase N (Plasmodium falciparum FcB1/Columbia) (UniProt O96935).
T1 sequence (whole entry): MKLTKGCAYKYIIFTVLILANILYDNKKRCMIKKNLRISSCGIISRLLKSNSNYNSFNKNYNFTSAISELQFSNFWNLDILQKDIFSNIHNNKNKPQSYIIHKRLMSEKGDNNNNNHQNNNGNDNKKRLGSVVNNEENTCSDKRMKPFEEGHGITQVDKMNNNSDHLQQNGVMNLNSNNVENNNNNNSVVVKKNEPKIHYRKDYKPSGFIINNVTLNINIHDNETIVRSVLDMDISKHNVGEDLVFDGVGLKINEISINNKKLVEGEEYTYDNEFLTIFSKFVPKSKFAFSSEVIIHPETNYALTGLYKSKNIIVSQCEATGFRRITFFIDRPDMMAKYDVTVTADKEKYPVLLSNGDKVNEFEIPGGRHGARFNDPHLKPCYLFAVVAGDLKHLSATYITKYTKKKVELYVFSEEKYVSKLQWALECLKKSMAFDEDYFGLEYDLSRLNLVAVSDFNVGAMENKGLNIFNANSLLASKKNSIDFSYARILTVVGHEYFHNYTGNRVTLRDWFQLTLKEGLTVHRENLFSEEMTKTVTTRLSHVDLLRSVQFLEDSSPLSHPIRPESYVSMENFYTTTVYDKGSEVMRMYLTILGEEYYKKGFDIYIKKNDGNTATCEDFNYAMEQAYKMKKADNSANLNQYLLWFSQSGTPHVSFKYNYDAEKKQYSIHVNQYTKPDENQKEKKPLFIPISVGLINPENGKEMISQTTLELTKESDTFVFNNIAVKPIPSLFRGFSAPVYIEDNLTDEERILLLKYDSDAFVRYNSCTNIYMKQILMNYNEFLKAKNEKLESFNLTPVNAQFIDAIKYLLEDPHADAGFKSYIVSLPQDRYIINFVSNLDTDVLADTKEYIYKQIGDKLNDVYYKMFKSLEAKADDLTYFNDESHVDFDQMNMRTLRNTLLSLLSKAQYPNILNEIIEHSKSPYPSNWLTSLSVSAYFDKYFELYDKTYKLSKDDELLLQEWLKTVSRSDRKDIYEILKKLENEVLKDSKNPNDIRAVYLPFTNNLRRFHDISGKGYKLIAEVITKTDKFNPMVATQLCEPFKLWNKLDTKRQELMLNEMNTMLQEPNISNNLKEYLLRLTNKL
Description: Inhibition of Plasmodium falciparum FcB1 M1 aminopeptidase at 10 uM. The gist of the method: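 Native enzyme purified from P. falciparum FcB1, diluted 10-fold in 25 mM Tris-HCl pH 7.4. Preincubated with inhibitor for 10 min at room temperature, then Leu-pNA substrate added (0.3 mM stock, Km 0.099 mM). Kinetics followed at 405 nm at room temperature. Initial velocities normalized to a no-inhibitor control. Single-point screen at 10 µM; IC50 from velocity versus inhibitor concentration curves. Bestatin used as reference.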

Experiment [2] addresses T2, Aminopeptidase N (Sus scrofa) (UniProt P15145).
T2 sequence (whole entry): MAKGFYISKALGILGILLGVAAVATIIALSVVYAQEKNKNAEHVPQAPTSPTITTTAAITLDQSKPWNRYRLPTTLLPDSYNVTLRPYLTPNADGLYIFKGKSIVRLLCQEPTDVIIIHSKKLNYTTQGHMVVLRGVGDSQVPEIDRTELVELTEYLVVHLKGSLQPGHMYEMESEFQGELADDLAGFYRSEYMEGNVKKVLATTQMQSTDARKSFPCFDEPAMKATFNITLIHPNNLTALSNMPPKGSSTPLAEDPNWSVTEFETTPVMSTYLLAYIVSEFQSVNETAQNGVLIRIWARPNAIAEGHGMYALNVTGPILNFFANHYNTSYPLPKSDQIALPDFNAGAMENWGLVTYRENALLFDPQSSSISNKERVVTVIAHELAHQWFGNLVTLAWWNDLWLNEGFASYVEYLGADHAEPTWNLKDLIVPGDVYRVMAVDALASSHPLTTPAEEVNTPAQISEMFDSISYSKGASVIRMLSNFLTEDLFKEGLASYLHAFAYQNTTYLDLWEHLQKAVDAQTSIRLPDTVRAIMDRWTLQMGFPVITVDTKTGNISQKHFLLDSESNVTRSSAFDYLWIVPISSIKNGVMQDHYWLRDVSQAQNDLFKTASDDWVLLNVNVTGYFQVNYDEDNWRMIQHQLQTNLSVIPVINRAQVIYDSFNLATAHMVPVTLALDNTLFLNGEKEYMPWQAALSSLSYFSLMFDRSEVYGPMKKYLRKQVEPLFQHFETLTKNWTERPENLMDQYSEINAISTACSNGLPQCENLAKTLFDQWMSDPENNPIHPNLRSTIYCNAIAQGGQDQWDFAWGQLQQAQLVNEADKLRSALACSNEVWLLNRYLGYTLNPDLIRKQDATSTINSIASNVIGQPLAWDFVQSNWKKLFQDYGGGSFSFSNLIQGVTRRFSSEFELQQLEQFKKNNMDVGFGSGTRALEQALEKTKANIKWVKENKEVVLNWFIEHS
Put plainly: Inhibition of pig kidney microsomal APN at 10 uM. The gist of the method:
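Porcine kidney microsomal APN (ammonium sulfate suspension) diluted 600-fold in 25 mM Tris-HCl pH 7.4. Preincubated with inhibitor for 10 min at room temperature, then Leu-pNA added (0.3 mM stock). Hydrolysis followed at 405 nm at room temperature. Rates normalized to a no-inhibitor control. Single point at 10 µM; IC50 from concentration-velocity curves. Bestatin used as reference.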

In general, inhibition refers to the drop in the measured response relative to a control, in per cent. On to `O=C(CC(=O)NCCNc1cccc2ccccc12)NO`, for which the inhibition in experiment [1] is 0%; in experiment [2] it was 14%.
Regarding `NC(C(=O)NO)C(=O)N1CCC2(CC1)C(=O)NCN2c1ccccc1` (configuration not stated), the inhibition in experiment [1] was -6%; in experiment [2] it was 43%.
For `NC(C(=O)NO)C(=O)NCc1cccc(Oc2ccccc2)c1` (configuration not stated), the inhibition in experiment [1] was 51%; in experiment [2] it was 31%.
The like results for `O=C(CC(=O)NC1CCN(Cc2ccccc2)CC1)NO` were, in that order, -2% and 14%.
Regarding `NC(C(=O)NO)C(=O)N(CCc1ccccc1)Cc1ccccc1` (configuration not stated), the inhibition in experiment [1] came out at 4%; in experiment [2] it was 34%.
As for `CC(C)CC(C(=O)NO)C(=O)NC1CCN(Cc2ccccc2)CC1` (configuration not stated), the inhibition in experiment [1] amounted to 3%; in experiment [2], 57%.
The like results for `CC(C)CN(CCCCc1ccccc1)C(=O)C(Cc1ccccc1)C(=O)NO` (configuration not stated) were, in that order, 45% and 28%.
Take `O=C(NO)C(Cc1ccccc1)C(=O)N1CCC2(CC1)C(=O)NCN2c1ccccc1` (configuration not stated): the inhibition in experiment [1] was 40%; in experiment [2], 22%.
For `O=C(NO)C(Cc1ccccc1)C(=O)N1CCC2(CCNc3ccccc3O2)CC1` (configuration not stated), the inhibition in experiment [1] came out at 7%; in experiment [2] it was 32%.
As for `O=C(NO)C(Cc1ccccc1)C(=O)NCCNc1cccc2ccccc12` (configuration not stated), the inhibition in experiment [1] turned out to be 59%; in experiment [2] it was 76%.
As for `O=C(NO)C(Cc1cccc(Oc2ccccc2)c1)C(=O)NCCNc1cccc2ccccc12` (configuration not stated), the inhibition in experiment [1] was 66%; in experiment [2], 78%.
Turning to `O=C(NO)C(Cc1ccccc1)C(=O)NCc1ccc(C(F)(F)F)cc1` (configuration not stated), the inhibition in experiment [1] is 67%; in experiment [2], 75%.
For `O=C(CC(=O)NCc1cccc(-c2ccccc2)c1)NO`, the inhibition in experiment [1] was found to be 28%; in experiment [2], 66%.
On to `NC(C(=O)NO)C(=O)NCCCc1ccccc1` (configuration not stated), for which the inhibition is 64% in experiment [1] and 8% in experiment [2].
For `O=C(NO)C(Cc1ccccc1)C(=O)NCc1cccnc1` (configuration not stated), the figures for the inhibition in experiment [1] and in experiment [2] were -6% and 15%, respectively.
For `CN(CCCCc1ccccc1)C(=O)C(N)C(=O)NO` (configuration not stated), the inhibition in experiment [1] was 12%; in experiment [2] it was 10%.
For the compound `O=C(NO)C(Cc1ccccc1)C(=O)NCCC(c1ccccc1)c1ccccc1` (configuration not stated), the inhibition in experiment [1] came to 65%; in experiment [2] it was 83%.
For the compound `O=C(CC(=O)N1CCC(Cc2ccccc2)CC1)NO`, the inhibition came to 7% in experiment [1] and 23% in experiment [2].
Regarding `O=C(CC(=O)N1CCN(c2ccccc2)CC1)NO`, the results for the inhibition in experiment [1] and in experiment [2] were -9% and 11%, respectively.
Taken in the same sequence, the figures for `O=C(CC(=O)N1CCc2ccccc2C1)NO` were -3% and 19%.
Turning to `O=C(CC(=O)NCCc1ccccc1)NO`, the inhibition in experiment [1] is -2%; in experiment [2], 27%.
Turning to `O=C(CC(=O)N1CCC(n2c(=O)[nH]c3ccccc32)CC1)NO`, the figures for the inhibition in experiment [1] and in experiment [2] were 6% and 19%, respectively.
Regarding `O=C(CC(=O)NCc1ccccc1)NO`, the inhibition is 2% in experiment [1] and 19% in experiment [2].
Taken in the same sequence, the figures for `CN(Cc1ccccc1)C(=O)C(Cc1ccccc1)C(=O)NO` (configuration not stated) were 45% and 36%.
On to `NC(C(=O)NO)C(=O)NCCNc1cccc2ccccc12` (configuration not stated), for which the results for the inhibition in experiment [1] and in experiment [2] were 2% and 16%, respectively.
The like results for `O=C(NO)C(Cc1cccc(Oc2ccccc2)c1)C(=O)N1CCC2(CCNc3ccccc3O2)CC1` (configuration not stated) were, in that order, 48% and 81%.
Turning to `NC(C(=O)NO)C(=O)NCc1ccc(Cl)cc1` (configuration not stated), the inhibition amounted to 5% in experiment [1] and 54% in experiment [2].
Taken in the same sequence, the figures for `O=C(CC(=O)NCc1ccc(Cl)cc1)NO` were 10% and 13%.
Taken in the same sequence, the figures for `CN(CCCNC(=O)CC(=O)NO)c1ccccc1` were 22% and 32%.
Turning to `Cc1ccccc1CNC(=O)CC(=O)NO`, the inhibition in experiment [1] turned out to be 32%; in experiment [2], 17%.
Consider `NC(C(=O)NO)C(=O)N1CCC2(CCNc3ccccc3O2)CC1` (configuration not stated), for which the inhibition is -4% in experiment [1] and 9% in experiment [2].
Taken in the same sequence, the figures for `NC(C(=O)NO)C(=O)N[C@H]1CCN(Cc2ccccc2)C1` (some centres not stated) were 2% and 37%.
Taken in the same sequence, the figures for `CC(C)CC(C(=O)NO)C(=O)N1CCC2(CCNc3ccccc3O2)CC1` (configuration not stated) were 16% and 21%.
For `NC(C(=O)NO)C(=O)N1CCN(c2ccccc2)CC1` (configuration not stated), the inhibition in experiment [1] is -2%; in experiment [2], 11%.
On to `CC(C)CC(C(=O)NO)C(=O)N1CCN(C(c2ccccc2)c2ccccc2)CC1` (configuration not stated), for which the values for the inhibition in experiment [1] and in experiment [2] were -2% and 19%, respectively.
For `O=C(CC(=O)NCc1ccc(F)cc1)NO`, the inhibition in experiment [1] is 6%; in experiment [2] it was 16%.
`O=C(NO)C(Cc1ccccc1)C(=O)N[C@H]1CCN(Cc2ccccc2)C1` (some centres not stated): the inhibition in experiment [1] came out at 43%; in experiment [2] it was 28%.
The like results for `CC(C)CC(C(=O)NO)C(=O)N1CCN(Cc2ccc3c(c2)OCO3)CC1` (configuration not stated) were, in that order, 21% and 19%.
As to `O=C(NO)C(Cc1ccccc1)C(=O)N1CCC(n2c(=O)[nH]c3ccccc32)CC1` (configuration not stated), the inhibition in experiment [1] is -1%; in experiment [2], 56%.
As for `NC(C(=O)NO)C(=O)NCCC(c1ccccc1)c1ccccc1` (configuration not stated), the inhibition worked out at 8% in experiment [1] and 62% in experiment [2].
The like results for `O=C(NO)C(Cc1cccc(Oc2ccccc2)c1)C(=O)NCc1ccc(F)cc1` (configuration not stated) were, in that order, 35% and 22%.
Consider `O=C(NO)C(Cc1cccc(Oc2ccccc2)c1)C(=O)N[C@H]1CCN(Cc2ccccc2)C1` (some centres not stated), for which the figures for the inhibition in experiment [1] and in experiment [2] were 41% and 86%, respectively.
As for `O=C(NO)C(Cc1cccc(Oc2ccccc2)c1)C(=O)N1CCN(Cc2ccccc2)CC1` (configuration not stated), the inhibition in experiment [1] was determined as 84%; in experiment [2], 47%.
Take `CC(C)CC(C(=O)NO)C(=O)NCCCN(C)c1ccccc1` (configuration not stated): the inhibition was determined as 66% in experiment [1] and 81% in experiment [2].
On to `O=C(NO)C(Cc1cccc(Oc2ccccc2)c1)C(=O)N1CCC2(CC1)C(=O)NCN2c1ccccc1` (configuration not stated), for which the values for the inhibition in experiment [1] and in experiment [2] were 65% and 70%, respectively.
As for `O=C(CC(=O)N1CCN(Cc2ccc3c(c2)OCO3)CC1)NO`, the values for the inhibition in experiment [1] and in experiment [2] were 7% and 11%, respectively.
